The subject of data set [1] is Mus musculus. Kind of data set: Antifertility activity in male Swiss albino mouse assessed as viable conceptus at 10 mg/kg, ip qd administered for 5 days followed by mating measured after 1 week. The format is functional, organism-based. Details: dose 10 mg/kg. The method, boiled down: (§1)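 Male Swiss albino mice, 4–6 per group, dosed ip or orally by gavage for five consecutive days (10, 15, 22.5 or 33.8 mg/kg), then serially mated with females over successive mating periods against control groups. Read-outs were nonpregnant/total females and viable/total conceptus per period. Student's t test versus control (p < 0.05) was used only for groups with at least two pregnant females.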

For data set [2], the system named is Mus musculus. Briefly: Antifertility activity in male Swiss albino mouse assessed as nonpregnant female mouse at 10 mg/kg, ip qd administered for 5 days followed by mating measured after 3 weeks. Also noted: dose 10 mg/kg. The format is functional, organism-based. The method, boiled down:
as §1

The subject of data set [3] is Mus musculus. Briefly: Antifertility activity in male Swiss albino mouse assessed as viable conceptus at 10 mg/kg, po qd administered for 5 days followed by mating measured after 4 weeks. The format is functional, organism-based. Details: dose 10 mg/kg. In outline:
as §1

Data set [4] deals with Mus musculus. Kind of data set: Antifertility activity in male Swiss albino mouse assessed as reduction of litter size at 10 mg/kg, po administered for 5 days followed by mating measured for 2 weeks. The format is functional, organism-based. Also noted: dose 10 mg/kg. The method, boiled down: as §1
The nature of data set [5]: Solubility of the compound in water. The data set is classed as physicochemical. As to conditions: buffer. In outline:
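Saturated aqueous solutions were shaken 23 h at 24 °C. The dissolved amount was determined gravimetrically after evaporation and drying at 70 °C.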

The nature of data set [6]: Octanol-water partition coefficient, log P of the compound. The format is physicochemical. In outline: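 Shake-flask partitioning: 0.5 g solute in 50.0 mL each of 1-octanol and water, shaken 18 h at 24 °C. Layers were separated, filtered and evaporated (octanol removed as its water azeotrope), dried at 70 °C and weighed. Concentrations were determined gravimetrically.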

The test system of data set [7] is L1210. Kind of data set: Antitumor activity against mouse L1210 cells allografted in mouse assessed as mean survival time at 10 mg/kg, ip after 9 days. As to conditions: route intraperitoneal. The data set is classed as functional. The method, boiled down: (§2)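 Mice bearing ip-implanted L1210 ascites cells dosed ip daily for 9 days, run by NCI contractors. Activity was expressed as % T/C, the mean survival time of treated over control animals as a percent, with >125% taken as active. Deaths at a given dose were recorded as toxicity.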

The subject of data set [8] is Mus musculus. Kind of data set: Toxicity in mouse allografted with mouse L1210 cells assessed as death at 20 mg/kg, ip. The format is organism-based. Details: dose 20 mg/kg, route intraperitoneal. As to conditions: in vivo. In outline: as §2
The test system of data set [9] is Mus musculus. Kind of data set: Antifertility activity in male Swiss albino mouse assessed as nonpregnant female mouse at 33.8 mg/kg, po qd administered for 5 days followed by mating measured after 1 week. The format is functional, organism-based. Also noted: dose 33.8 mg/kg. In outline:
as §1

Data set [10] deals with Mus musculus. Briefly: Antifertility activity in male Swiss albino mouse assessed as nonpregnant female mouse at 33.8 mg/kg, ip qd administered for 5 days followed by mating measured after 2 weeks. The format is functional, organism-based. Also noted: dose 33.8 mg/kg. In outline: as §1
In data set [11] the test system is Mus musculus. Kind of data set: Antifertility activity in male Swiss albino mouse assessed as nonpregnant female mouse at 10 mg/kg, ip qd administered for 5 days followed by mating measured after 2 weeks. The format is functional, organism-based. Also noted: dose 10 mg/kg. In outline:
as §1

The subject of data set [12] is Mus musculus. Briefly: Antifertility activity in male Swiss albino mouse assessed as viable conceptus at 22.5 mg/kg, ip qd administered for 5 days followed by mating measured after 2 weeks. Details: dose 22.5 mg/kg. The format is functional, organism-based. In outline: as §1
Data set [13] has as its system Mus musculus. Briefly: Antifertility activity in male Swiss albino mouse assessed as nonpregnant female mouse at 33.8 mg/kg, ip qd administered for 5 days followed by mating measured after 3 weeks. Also noted: dose 33.8 mg/kg. The format is functional, organism-based. The method, boiled down:
as §1

Data set [14] deals with Mus musculus. Kind of data set: Antifertility activity in male Swiss albino mouse assessed as nonpregnant female mouse at 22.5 mg/kg, po qd administered for 5 days followed by mating measured after 3 weeks. The data set is classed as functional, organism-based. Details: dose 22.5 mg/kg. The method, boiled down: as §1
The subject of data set [15] is Mus musculus. Kind of data set: Antifertility activity in male Swiss albino mouse assessed as viable conceptus at 22.5 mg/kg, ip qd administered for 5 days followed by mating measured after 3 weeks. The format is functional, organism-based. Details: dose 22.5 mg/kg. The method, boiled down: as §1
Data set [16] has as its system Mus musculus. Briefly: Antifertility activity in male Swiss albino mouse assessed as viable conceptus at 10 mg/kg, ip qd administered for 5 days followed by mating measured after 3 weeks. The format is functional, organism-based. Details: dose 10 mg/kg. In outline:
as §1

Data set [17] has as its system Mus musculus. Briefly: Antifertility activity in male Swiss albino mouse assessed as viable conceptus at 33.8 mg/kg, po qd administered for 5 days followed by mating measured after 3 weeks. Also noted: dose 33.8 mg/kg. The data set is classed as functional, organism-based. In outline:
as §1

The subject of data set [18] is Mus musculus. Briefly: Antifertility activity in male Swiss albino mouse assessed as nonpregnant female mouse at 33.8 mg/kg, ip qd administered for 5 days followed by mating measured after 4 weeks. The data set is classed as functional, organism-based. Details: dose 33.8 mg/kg. In outline: as §1
Data set [19] concerns Mus musculus. Kind of data set: Antifertility activity in male Swiss albino mouse assessed as nonpregnant female mouse at 10 mg/kg, ip qd administered for 5 days followed by mating measured after 4 weeks. The format is functional, organism-based. Also noted: dose 10 mg/kg. The method, boiled down:
as §1

The subject of data set [20] is Mus musculus. Briefly: Antifertility activity in male Swiss albino mouse assessed as viable conceptus at 10 mg/kg, ip qd administered for 5 days followed by mating measured after 4 weeks. The data set is classed as functional, organism-based. Details: dose 10 mg/kg. The method, boiled down:
as §1

Data set [21] relates to Mus musculus. Briefly: Antifertility activity in male Swiss albino mouse assessed as nonpregnant female mouse at 22.5 mg/kg, ip qd administered for 5 days followed by mating measured after 5 weeks. The format is functional, organism-based. Also noted: dose 22.5 mg/kg. In outline: as §1
Data set [22] has as its system Mus musculus. Kind of data set: Antifertility activity in male Swiss albino mouse assessed as nonpregnant female mouse at 33.8 mg/kg, ip qd administered for 5 days followed by mating measured after 5 weeks. Also noted: dose 33.8 mg/kg. The data set is classed as functional, organism-based. The method, boiled down:
as §1

The subject of data set [23] is Mus musculus. Briefly: Antifertility activity in male Swiss albino mouse assessed as nonpregnant female mouse at 15 mg/kg, po qd administered for 5 days followed by mating measured after 5 weeks. The format is functional, organism-based. Details: dose 15 mg/kg. In outline: as §1
The subject of data set [24] is Mus musculus. Kind of data set: Antifertility activity in male Swiss albino mouse assessed as nonpregnant female mouse at 22.5 mg/kg, po qd administered for 5 days followed by mating measured after 5 weeks. The data set is classed as functional, organism-based. Also noted: dose 22.5 mg/kg. The method, boiled down: as §1
For data set [25], the system named is Mus musculus. Briefly: Antifertility activity in male Swiss albino mouse assessed as nonpregnant female mouse at 33.8 mg/kg, po qd administered for 5 days followed by mating measured after 5 weeks. Also noted: dose 33.8 mg/kg. The format is functional, organism-based. In outline:
as §1

Data set [26] concerns Mus musculus. Briefly: Antifertility activity in male Swiss albino mouse assessed as viable conceptus at 10 mg/kg, ip administered for 5 days followed by mating measured after 5 weeks. The format is functional, organism-based. Also noted: dose 10 mg/kg. In outline:
as §1

In data set [27] the test system is Mus musculus. Kind of data set: Antifertility activity in male Swiss albino mouse assessed as viable conceptus at 15 mg/kg, ip administered for 5 days followed by mating measured after 5 weeks. The format is functional, organism-based. Details: dose 15 mg/kg. The method, boiled down: as §1
The subject of data set [28] is L1210. Kind of data set: Antitumor activity against mouse L1210 cells allografted in mouse assessed as mean survival time at 50 mg/kg, ip after 9 days. The data set is classed as functional. As to conditions: route intraperitoneal. The method, boiled down: as §2
For data set [29], the system named is Mus musculus. Briefly: Toxicity in mouse allografted with mouse L1210 cells assessed as death at 200 mg/kg, ip. The format is organism-based. Details: dose 200 mg/kg, route intraperitoneal. As to conditions: in vivo. The method, boiled down: as §2
Data set [30] concerns Mus musculus. Kind of data set: Antifertility activity in male Swiss albino mouse assessed as nonpregnant female mouse at 15 mg/kg, ip qd administered for 5 days followed by mating measured after 1 week. The data set is classed as functional, organism-based. Details: dose 15 mg/kg. In outline: as §1
The test system of data set [31] is Mus musculus. Kind of data set: Antifertility activity in male Swiss albino mouse assessed as nonpregnant female mouse at 22.5 mg/kg, ip qd administered for 5 days followed by mating measured after 1 week. Also noted: dose 22.5 mg/kg. The format is functional, organism-based. The method, boiled down:
as §1

The test system of data set [32] is Mus musculus. Kind of data set: Antifertility activity in male Swiss albino mouse assessed as nonpregnant female mouse at 33.8 mg/kg, ip qd administered for 5 days followed by mating measured after 1 week. Also noted: dose 33.8 mg/kg. The data set is classed as functional, organism-based. The method, boiled down: as §1
Data set [33] relates to Mus musculus. Briefly: Antifertility activity in male Swiss albino mouse assessed as nonpregnant female mouse at 10 mg/kg, […] administered for 5 days followed by mating measured after 1 week. The format is functional, organism-based. Also noted: dose 10 mg/kg. The method, boiled down: as §1
The subject of data set [34] is Mus musculus. Kind of data set: Antifertility activity in male Swiss albino mouse assessed as nonpregnant female mouse at 15 mg/kg, po qd administered for 5 days followed by mating measured after 1 week. The format is functional, organism-based. Details: dose 15 mg/kg. In outline:
as §1

Activity calls are given as the source filed them. The rule behind the calls is not given here.

Take `O=P(NC12CC3CC(CC(C3)C1)C2)(N1CC1)N1CC1`: the outcome in the data set on Mus musculus [1], with Mus musculus [2] and with Mus musculus [4] was Active. In addition, the outcome with Mus musculus [3] was inactive. Moreover, in [5], the solubility is reported as 0.13%. The molecule further returned a log partition coefficient (logP) in [6] of 1.45. Also, the T/C in the data set on L1210 [7] was found to be 244%. The Activity result in the data set on Mus musculus [8] is on record as “Toxic”.

Consider `O=P(N1CC1)(N1CC1)C12CC3CC(CC(C3)C1)C2`, for which the outcome with Mus musculus [9], in the data set on Mus musculus [11], in the data set with Mus musculus [12], in the data set with Mus musculus [14], in the data set with Mus musculus [16] and in the data set on Mus musculus [17] was inactive. Besides, the outcome in the data set with Mus musculus [19], in the data set on Mus musculus [20], in the data set with Mus musculus [21], in the data set on Mus musculus [23], in the data set with Mus musculus [24] and in the data set on Mus musculus [25] was inactive. For the same molecule, the outcome with Mus musculus [26], in the data set on Mus musculus [27], with Mus musculus [33] and in the data set on Mus musculus [34] was inactive. Also, the outcome with Mus musculus [1], in the data set on Mus musculus [10], with Mus musculus [13], in the data set on Mus musculus [15], in the data set on Mus musculus [18] and in the data set on Mus musculus [22] was Active. Besides, the outcome in the data set with Mus musculus [30], in the data set with Mus musculus [31] and with Mus musculus [32] was Active. In data set [5], this molecule came in with a solubility of 0.94%. This molecule yielded a logP in data set [6] of 0.88. Further, the T/C in the data set with L1210 [28] is on record as 243%. Also, the Activity entry in the data set with Mus musculus [29] is listed as “Toxic”.

The term logP denotes the decadic logarithm of the partition coefficient of the neutral form, usually between octanol and water. The low end stands for a more hydrophilic compound, the high end for a more lipophilic compound. By T/C is commonly meant the result in the treated group divided by that in the control group, in per cent.

The values above are taken from ChEMBL document CHEMBL3272221, “Phosphorus-nitrogen compounds. 21. Murine oncolytic and antifertility effect of adamantylaziridine compounds” (J Med Chem, 1978).
